One block for each molecule: values may come before it. Active and inactive are the calls of the source. The rule behind the calls is not given here.
Assays:
[1] = Chemical stability of the compound assessed as amide hydrolysis at pH >8; type: physicochemical
[2] = Volume of distribution at steady state in Han Wistar rat at 0.5 mg/kg, iv by LC-MS/MS analysis; type: ADME, organism-based; set-up: dose 0.5 mg/kg, route intravenous; settings: in vivo, read-out: Vdss
Outline: (§1)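 Rat PK after a single intravenous bolus. Parameters derived from plasma levels: total plasma clearance, steady-state volume of distribution, half-life and AUC.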

[3] = target: T1, E3 ubiquitin-protein ligase XIAP (Homo sapiens, UniProt P98170); test: Displacement of AbuRPFK-5FAM from GST-tagged XIAP BIR2 domain ([…] to P260) (unknown origin) after 20 mins by fluorescence polarization assay
T1 sequence (P98170 whole entry, the tested form may be a part): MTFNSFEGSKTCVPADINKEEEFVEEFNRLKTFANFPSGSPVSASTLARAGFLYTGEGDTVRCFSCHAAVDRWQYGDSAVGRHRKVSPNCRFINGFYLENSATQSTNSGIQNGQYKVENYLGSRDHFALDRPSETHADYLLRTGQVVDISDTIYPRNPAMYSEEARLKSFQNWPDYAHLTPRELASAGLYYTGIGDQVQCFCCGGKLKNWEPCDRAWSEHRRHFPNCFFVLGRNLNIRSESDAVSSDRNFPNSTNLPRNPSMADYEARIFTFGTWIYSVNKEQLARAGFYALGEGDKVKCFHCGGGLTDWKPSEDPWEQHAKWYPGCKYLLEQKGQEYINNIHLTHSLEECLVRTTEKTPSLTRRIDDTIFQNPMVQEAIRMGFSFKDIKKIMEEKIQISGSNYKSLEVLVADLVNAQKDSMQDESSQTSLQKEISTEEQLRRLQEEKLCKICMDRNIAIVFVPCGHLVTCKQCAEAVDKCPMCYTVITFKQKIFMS
Outline: (§2)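 Competitive fluorescence polarization binding assay. Measures displacement of a 5-carboxyfluorescein-tagged synthetic peptide from the AVPI groove of the isolated BIR domain.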

[4] = Chemical stability of the compound assessed as amide hydrolysis at pH 1; type: physicochemical; settings: buffer
[5] = AUC in Han Wistar rat at 0.5 mg/kg, iv by LC-MS/MS analysis; type: ADME, organism-based; set-up: dose 0.5 mg/kg, route intravenous; settings: plasma; outline: as §1
[6] = Total plasma clearance in Han Wistar rat at 0.5 mg/kg, iv by LC-MS/MS analysis; type: ADME, organism-based; set-up: dose 0.5 mg/kg, route intravenous; outline: as §1
[7] = Photostability of the compound; type: physicochemical
MDA-MB-231 [8] = test: Antiproliferative activity against human MDA-MB-231 cells assessed as growth inhibition after 48 hrs by Alamar Blue assay; type: functional; settings: MDA-MB-231, 48 h
[9] = target: T1, E3 ubiquitin-protein ligase XIAP; test: Displacement of AbuRPFK-5FAM from GST-tagged XIAP BIR3 domain (N252 to E350) (unknown origin) after 20 mins by fluorescence polarization assay; outline: as §2
[10] = target: T2, Baculoviral IAP repeat-containing protein 2 (Homo sapiens, UniProt Q13490); test: Displacement of AbuRPFK-5FAM from GST-tagged cIAP1 BIR3 domain (L250 to G350) (unknown origin) after 20 mins by fluorescence polarization assay; outline: as §2
T2 sequence (Q13490 whole entry, the tested form may be a part): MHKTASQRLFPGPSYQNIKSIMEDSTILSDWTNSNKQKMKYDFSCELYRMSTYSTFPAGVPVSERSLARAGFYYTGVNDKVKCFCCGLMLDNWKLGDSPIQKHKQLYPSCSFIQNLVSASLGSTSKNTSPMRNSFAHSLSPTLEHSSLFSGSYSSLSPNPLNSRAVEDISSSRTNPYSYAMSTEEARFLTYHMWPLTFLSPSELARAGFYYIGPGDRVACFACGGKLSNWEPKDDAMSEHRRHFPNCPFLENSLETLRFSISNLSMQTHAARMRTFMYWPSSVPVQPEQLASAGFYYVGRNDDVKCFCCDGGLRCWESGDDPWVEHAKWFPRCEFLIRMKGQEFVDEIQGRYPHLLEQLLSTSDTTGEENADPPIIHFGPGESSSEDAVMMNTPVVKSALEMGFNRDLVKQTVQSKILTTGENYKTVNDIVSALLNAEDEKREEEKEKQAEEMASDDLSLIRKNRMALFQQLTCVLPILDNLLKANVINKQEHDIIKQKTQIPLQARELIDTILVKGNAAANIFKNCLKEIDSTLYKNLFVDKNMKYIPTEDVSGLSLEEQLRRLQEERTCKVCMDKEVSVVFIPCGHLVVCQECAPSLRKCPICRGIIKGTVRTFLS

[11] = target: T3, Baculoviral IAP repeat-containing protein 3 (Homo sapiens, UniProt Q13489); test: Displacement of AbuRPFK-5FAM from GST-tagged cIAP2 BIR3 domain (I235 to A336) (unknown origin) after 20 mins by fluorescence polarization assay; outline: as §2
T3 sequence (Q13489 whole entry, the tested form may be a part): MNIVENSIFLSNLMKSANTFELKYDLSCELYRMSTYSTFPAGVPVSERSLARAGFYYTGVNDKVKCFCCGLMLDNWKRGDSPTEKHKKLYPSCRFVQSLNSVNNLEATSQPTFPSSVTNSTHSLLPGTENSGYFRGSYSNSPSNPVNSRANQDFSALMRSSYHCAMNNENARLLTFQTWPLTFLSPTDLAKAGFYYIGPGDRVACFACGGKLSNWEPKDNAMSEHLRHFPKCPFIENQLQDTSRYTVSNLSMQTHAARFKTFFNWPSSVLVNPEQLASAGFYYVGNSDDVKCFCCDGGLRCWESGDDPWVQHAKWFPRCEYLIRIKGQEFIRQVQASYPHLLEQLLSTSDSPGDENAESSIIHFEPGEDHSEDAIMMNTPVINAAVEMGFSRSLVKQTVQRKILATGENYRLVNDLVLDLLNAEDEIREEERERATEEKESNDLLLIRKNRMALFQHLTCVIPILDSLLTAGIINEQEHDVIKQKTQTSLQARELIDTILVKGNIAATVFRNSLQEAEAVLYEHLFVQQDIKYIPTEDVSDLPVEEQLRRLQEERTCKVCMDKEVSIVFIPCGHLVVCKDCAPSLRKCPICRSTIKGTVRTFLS

[12] = Hydrolytic stability of the compound at pH 4 to 6; type: physicochemical; settings: buffer
[13] = target: T2, Baculoviral IAP repeat-containing protein 2; test: Binding affinity to cIAP1 in human MDA-MB-231 cells assessed as induction of protein degradation after 1 hr by ELISA; type: cell-based
[14] = Elimination half life in Han Wistar rat at 0.5 mg/kg, iv by LC-MS/MS analysis; type: ADME, organism-based; set-up: dose 0.5 mg/kg, route intravenous; settings: in vivo, read-out: beta t1/2 (converted); outline: as §1
[15] = Apparent permeability from apical to basolateral side in human Caco2 cells; type: ADME, cell-based; settings: Caco-2
[16] = target: T3, Baculoviral IAP repeat-containing protein 3; test: Binding affinity to cIAP2 in human MDA-MB-231 cells assessed as induction of protein degradation at 0.03 to 1 nM after 1 hr by Western blotting analysis; type: cell-based
Outline: (§3)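 MDA-MB-231 cells were treated with a range of compound concentrations. IAP protein levels were assessed by western blot: cIAP2 after 1 h, XIAP after 4 h.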

Mus musculus [17] = test: Induction of cIAP1 degradation in tumor of CB17 SCID mouse xenografted with human MDA-MB-231 cells at 0.05 to 3 mg/kg, iv up to 18 hrs by ELISA; type: functional, organism-based
Outline: (§4)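 Mice bearing MDA-MB-231 xenografts received a single intravenous dose. Intratumoral cIAP1 protein and cleaved caspase-3 levels were measured at 4, 6 and 18 h postdose.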

Mus musculus [18] = test: Induction of caspase-3 cleavage in tumor of CB17 SCID mouse xenografted with human MDA-MB-231 cells at 0.05 to 3 mg/kg, iv after 4 to 18 hrs by ELISA; type: functional, organism-based; outline: as §4
MIA PaCa-2 = test: Growth inhibition of human MIAPaCa2 cells; type: functional, cell-based
Homo sapiens = species: Homo sapiens; test: Growth inhibition of human 97-7 cells; type: functional
MDA-MB-231 [19] = test: Antitumor activity against human MDA-MB-231 cells xenografted in CB17 SCID mouse assessed as tumor growth inhibition at 0.1 to 3 mg/kg, iv administered once a week for 2 weeks measured twice a week for 78 days; type: functional, organism-based
Outline: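 MDA-MB-231 tumors were implanted orthotopically in mice and grown to about 120 mm³ average. Vehicle or compound was then given intravenously once weekly for 2 weeks, at 0.1, 0.5 or 3.0 mg/kg. Tumor volume was measured twice weekly for 78 days and reported as geometric mean ± SE.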

647-V = test: Growth inhibition of human 647V cells; type: functional, cell-based
BT-549 = test: Growth inhibition of human BT549 cells; type: functional, cell-based
[20] = target: T1, E3 ubiquitin-protein ligase XIAP; test: Binding affinity to XIAP in human MDA-MB-231 cells assessed as effect on protein level at 0.1 to 100 nM after 4 hrs by Western blotting analysis; type: cell-based; outline: as §3
MDA-MB-231 [21] = test: Induction of apoptosis in human MDA-MB-231 cells assessed as caspase-3 cleavage at 0.5 to 1.5 nM preincubated for 1 to 3 hrs followed by compound-washout measured after 24 hrs by luciferase reporter gene assay; type: functional, cell-based
Outline: (§5)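 MDA-MB-231 cells were exposed to increasing compound concentrations for 1 or 3 h, rinsed, then given drug-free medium. Active caspase-3 per well was read at 24 h total. Survival was measured by MTS at 72 h total; 0% survival means complete cell death.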

[22] = target: T2, Baculoviral IAP repeat-containing protein 2; test: Binding affinity to cIAP1 in human MDA-MB-231 cells assessed as induction of protein degradation after 1 hr by Western blotting analysis; type: cell-based
[23] = target: T1, E3 ubiquitin-protein ligase XIAP; test: Inhibition of XIAP-caspase-9 interaction in human MDA-MB-231 cells at 1 uM after 4 hrs by immunoprecipitation assay; type: cell-based
Outline: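 MDA-MB-231 cells were left untreated or exposed to 1 μM compound for 4 h. Caspase-9 was immunoprecipitated from the lysates, and caspase-9–XIAP complexes were detected by blotting.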

MDA-MB-231 [24] = test: Induction of apoptosis in human MDA-MB-231 cells assessed as cell death at 0.5 to 1.5 nM preincubated for 1 to 3 hrs followed by compound-washout measured after 72 hrs by MTS assay; type: functional, cell-based; outline: as §5
[25] = AUC in Han Wistar rat at 1 mg/kg, iv by LC-MS/MS analysis; type: ADME, organism-based; set-up: dose 1 mg/kg, route intravenous; settings: plasma; outline: as §1
[26] = Total plasma clearance in Han Wistar rat at 1 mg/kg, iv by LC-MS/MS analysis; type: ADME, organism-based; set-up: dose 1 mg/kg, route intravenous; outline: as §1
[27] = Elimination half life in Han Wistar rat at 1 mg/kg, iv by LC-MS/MS analysis; type: ADME, organism-based; set-up: dose 1 mg/kg, route intravenous; settings: in vivo, read-out: beta t1/2 (converted); outline: as §1
[28] = Volume of distribution at steady state in Han Wistar rat at 1 mg/kg, iv by LC-MS/MS analysis; type: ADME, organism-based; set-up: dose 1 mg/kg, route intravenous; settings: in vivo, read-out: Vdss; outline: as §1
[29] = Aqueous solubility of the compound at pH 4 to 6; type: physicochemical
[30] = Volume of distribution at steady state in Han Wistar rat at 0.8 mg/kg, iv by LC-MS/MS analysis; type: ADME, organism-based; set-up: dose 0.8 mg/kg, route intravenous; settings: in vivo, read-out: Vdss; outline: as §1
[31] = Elimination half life in Han Wistar rat at 0.8 mg/kg, iv by LC-MS/MS analysis; type: ADME, organism-based; set-up: dose 0.8 mg/kg, route intravenous; settings: in vivo, read-out: beta t1/2 (converted); outline: as §1
[32] = AUC in Han Wistar rat at 0.8 mg/kg, iv by LC-MS/MS analysis; type: ADME, organism-based; set-up: dose 0.8 mg/kg, route intravenous; settings: plasma; outline: as §1
[33] = Total plasma clearance in Han Wistar rat at 0.8 mg/kg, iv by LC-MS/MS analysis; type: ADME, organism-based; set-up: dose 0.8 mg/kg, route intravenous; outline: as §1

Stability [1]: Unstable | Vd [2]: 0.8 L/kg | IC50 [3]: 21 nM | Stability [4]: Unstable | AUC [5]: 166 ng·h/mL | clearance [6]: 50 mL/min/kg | Stability [7]: Stable | GI50 (MDA-MB-231 [8]): < 0.06 nM | IC50 [9]: 15 nM | IC50 [10]: 15 nM | IC50 [11]: 21 nM | Stability [12]: Stable | EC50 [13]: 0.1 nM | half-life [14]: 0.5 h | Papp A→B [15]: < 0.1 ×10⁻⁶ cm/s
SMILES: CN[C@@H](C)C(=O)N[C@H](C(=O)N1CCC[C@H]1C(=O)N[C@H]1c2ccccc2C[C@H]1OCC#CC#CCO[C@@H]1Cc2ccccc2[C@@H]1NC(=O)[C@@H]1CCCN1C(=O)[C@@H](NC(=O)[C@H](C)NC)C1CCCCC1)C1CCCCC1 [listing 1 of 2 here]

Activity [16]: Active | Activity [20]: inactive | Activity [22]: Dose-dependent effect | inhibition [23]: Active
SMILES: CN[C@@H](C)C(=O)N[C@H](C(=O)N1CCC[C@H]1C(=O)N[C@H]1c2ccccc2C[C@H]1OCC#CC#CCO[C@@H]1Cc2ccccc2[C@@H]1NC(=O)[C@@H]1CCCN1C(=O)[C@@H](NC(=O)[C@H](C)NC)C1CCCCC1)C1CCCCC1 [listing 2 of 2 here]
Activity (Mus musculus [17]): Active | Activity (Mus musculus [18]): Active | growth inhibition (GI) (MIA PaCa-2): Active | growth inhibition (GI) (Homo sapiens): Active | TGI (MDA-MB-231 [19]): Active | growth inhibition (GI) (647-V): Active | growth inhibition (GI) (BT-549): Active | Activity (MDA-MB-231 [21]): Active | Activity (MDA-MB-231 [24]): Active

AUC [25]: 206 ng·h/mL | GI50 (MDA-MB-231 [8]): < 0.1 nM | clearance [26]: 80 mL/min/kg | half-life [27]: 1.2 h | EC50 [13]: 0.6 nM | Vd [28]: 1.9 L/kg
SMILES: CN[C@@H](C)C(=O)N[C@H](C(=O)N1CCC[C@H]1C(=O)N[C@H]1c2ccccc2C[C@H]1OCCOCCO[C@@H]1Cc2ccccc2[C@@H]1NC(=O)[C@@H]1CCCN1C(=O)[C@@H](NC(=O)[C@H](C)NC)C1CCCCC1)C1CCCCC1

solubility [29]: > 7000 µg/mL
SMILES: CN[C@@H](C)C(=O)N[C@H](C(=O)N1CCC[C@H]1C(=O)N[C@H]1c2ccccc2C[C@H]1OCC#CC#CCO[C@@H]1Cc2ccccc2[C@@H]1NC(=O)[C@@H]1CCCN1C(=O)[C@@H](NC(=O)[C@H](C)NC)C1CCCCC1)C1CCCCC1.Cl.Cl

Vd [30]: 1.4 L/kg | half-life [31]: 3.6 h | GI50 (MDA-MB-231 [8]): < 0.1 nM | EC50 [13]: 0.1 nM | AUC [32]: 262 ng·h/mL | clearance [33]: 45 mL/min/kg
SMILES: CN[C@@H](C)C(=O)N[C@H](C(=O)N1CCC[C@H]1C(=O)N[C@H]1c2ccccc2C[C@H]1OCCCCCCO[C@@H]1Cc2ccccc2[C@@H]1NC(=O)[C@@H]1CCCN1C(=O)[C@@H](NC(=O)[C@H](C)NC)C1CCCCC1)C1CCCCC1

— ChEMBL document CHEMBL3108710, “Discovery of a novel class of dimeric Smac mimetics as potent IAP antagonists resulting in a clinical candidate for the treatment of cancer (AZD5582)” (J Med Chem, 2013)
